We go through 15 compounds from ChEMBL document CHEMBL1142048, “Design, synthesis and structure-activity relationship studies of hexahydropyrazinoquinolines as a novel class of potent and selective dopamine receptor 3 (D3) ligands” (Bioorg Med Chem Lett, 2005).

A short description of experiment [1]: Binding affinity for D1-like [3H]-SCH- 23390 receptor was determined using caudate-putamen of adult male Spragueo?=Dawley rats. In kind it is tissue-based, Rattus norvegicus. In outline:
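Rat caudate-putamen membranes, adult male Sprague–Dawley. Buffer 50 mM Tris–HCl, 5 mM KCl, 2 mM MgCl2, 2 mM CaCl2, pH 7.4 at 23 °C. [3H]SCH 23390 0.3 nM, with nonspecific binding defined by 1 μM (+)-butaclamol. Compounds were dissolved in 100% EtOH up to 5 mM (stock).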

The nature of experiment [2]: Binding affinity for D2-like [3H]spiperone receptor was determined using caudate-putamen of adult male Spragueo?=Dawley rats. In kind it is tissue-based, Rattus norvegicus. In outline: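 Rat caudate-putamen membranes, adult male Sprague–Dawley. Buffer 50 mM Tris–HCl, 5 mM KCl, 2 mM MgCl2, 2 mM CaCl2, pH 7.4 at 23 °C. [3H]spiperone 0.2 nM, with nonspecific binding defined by 1 μM (+)-butaclamol. Compounds were dissolved in 100% EtOH up to 5 mM (stock). Ki was derived from the radioligand KD.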

Experiment [3] has as its target D(3) dopamine receptor (Rattus norvegicus, UniProt P19020). Put plainly: biochemical.

Structures are written as SMILES.

One may read the Ki as the equilibrium dissociation constant of an inhibitor or competing ligand from its target. The low end stands for a stronger hold on the target, the high end for a looser hold on the target.

Chain of D(3) dopamine receptor (P19020 whole entry): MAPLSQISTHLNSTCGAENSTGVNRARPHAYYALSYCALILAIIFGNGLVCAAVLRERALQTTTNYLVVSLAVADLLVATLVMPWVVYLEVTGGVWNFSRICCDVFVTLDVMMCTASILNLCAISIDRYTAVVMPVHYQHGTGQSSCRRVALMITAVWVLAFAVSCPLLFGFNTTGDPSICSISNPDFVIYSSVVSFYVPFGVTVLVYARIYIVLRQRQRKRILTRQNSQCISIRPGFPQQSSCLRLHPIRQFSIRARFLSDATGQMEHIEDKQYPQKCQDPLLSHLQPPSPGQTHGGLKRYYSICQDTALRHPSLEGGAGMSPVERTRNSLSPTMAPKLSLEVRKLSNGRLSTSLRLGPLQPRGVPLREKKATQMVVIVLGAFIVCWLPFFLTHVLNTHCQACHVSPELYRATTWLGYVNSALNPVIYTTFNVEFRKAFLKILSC

On to `COc1cccc2c1CCC1CN(CCCCNC(=O)c3ccc4ccccc4c3)CCN21` (stereo not drawn), for which the Ki in experiment [1] came out at 4600 nM; in experiment [2], 762 nM; in experiment [3], 5.8 nM.
Consider `O=C(NCCN1CCN2c3ccccc3CCC2C1)c1ccc2ccccc2c1` (stereo not drawn), for which the Ki in experiment [1] was found to be 1220 nM; in experiment [2] it was 1390 nM; in experiment [3], 1650 nM.
Regarding `O=C(NCCCCN1CCN2c3ccccc3CCC2C1)c1ccc2ccccc2c1` (stereo not drawn), the Ki came out at 791 nM in experiment [1], 1570 nM in experiment [2] and 18 nM in experiment [3].
For `O=C(CCCCN1CCN2c3ccccc3CCC2C1)c1ccc(F)cc1` (stereo not drawn), the values for the Ki in experiment [1], in experiment [2] and in experiment [3] were 2470 nM, 852 nM and 381 nM, respectively.
`O=C(CCN1CCN2c3ccccc3CCC2C1)c1ccc(F)cc1` (stereo not drawn): the Ki turned out to be 8890 nM in experiment [1], 3640 nM in experiment [2] and 2750 nM in experiment [3].
Taken in the same sequence, the figures for `O=C(NCCCN1CCN2c3ccccc3CCC2C1)c1ccc(-c2ccccc2)cc1` (stereo not drawn) were 356 nM, 906 nM and 2520 nM.
With `COc1ccccc1N1CCN(CCCCNC(=O)c2ccc3ccccc3c2)CC1` [BP-897], the Ki in experiment [1] was determined as 636 nM; in experiment [2] it was 162 nM.
On to `O=C(NCCCN1CCN2c3ccccc3CCC2C1)c1ccc2ccccc2c1` (stereo not drawn), for which the Ki came to 153000 nM in experiment [1], 2440 nM in experiment [2] and 1540 nM in experiment [3].
Take `O=C(NCCN1CCN2c3ccccc3CCC2C1)c1ccc(-c2ccccc2)cc1` (stereo not drawn): the results for the Ki in experiment [1], in experiment [2] and in experiment [3] were over 100000 nM, over 100000 nM and 23000 nM, respectively.
As for `O=C(CN1CCN2c3ccccc3CCC2C1)c1ccc(F)cc1` (stereo not drawn), the inhibition constant (Ki) in experiment [1] is 7950 nM; in experiment [2] it was 3890 nM; in experiment [3] it was 7490 nM.
Regarding `O=C(NCCCCN1CCN2c3ccccc3CCC2C1)c1ccc(-c2ccccc2)cc1` (stereo not drawn), the figures for the Ki in experiment [1], in experiment [2] and in experiment [3] were 258 nM, 220 nM and 22 nM, respectively.
`COc1ccc2c(c1)N1CCN(CCCCNC(=O)c3ccc4ccccc4c3)CC1CC2` (stereo not drawn): the Ki in experiment [1] was determined as 5800 nM; in experiment [2] it was 1120 nM; in experiment [3], 45 nM.
Regarding `COc1cccc2c1N1CCN(CCCCNC(=O)c3ccc4ccccc4c3)CC1CC2` (stereo not drawn), the Ki in experiment [1] is 6050 nM; in experiment [2], 258 nM.
`O=C(CCCN1CCN2c3ccccc3CCC2C1)c1ccc(F)cc1` (stereo not drawn): the Ki in experiment [1] is 904 nM; in experiment [2], 243 nM; in experiment [3], 304 nM.
Turning to `COc1ccc2c(c1)CCC1CN(CCCCNC(=O)c3ccc4ccccc4c3)CCN21` (stereo not drawn), the values for the Ki in experiment [1], in experiment [2] and in experiment [3] were over 250000 nM, over 250000 nM and 244 nM, respectively.
